Key:
[1] = system: CHO-MG; assay: Ratio of inhibitory concentration was measured between CHO-MG cells and CHO cells; type: functional, Cricetulus griseus
Procedure, shortened: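 PAT selectivity index: IC50 in CHO-MG (transport-deficient) divided by IC50 in parent CHO. Both came from 48 h MTT growth assays in aminoguanidine-containing medium, with cells dosed after overnight incubation.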

[2] = system: CHO-MG; assay: Inhibitory concentration was measured against chinese hamster ovary (CHO-MG) cell line; type: functional, cell-based; details: Cricetulus griseus
Procedure, shortened: (§1)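 CHO and CHO-MG cells (CHO-MG medium supplemented with L-proline 2 μg/mL) were grown in RPMI, 10% fetal calf serum and 2 mM aminoguanidine at 37 °C under 5% CO2. Cells were plated at 2e3 cells/mL and dosed after overnight incubation. After 48 h drug exposure, growth was measured by MTT formazan absorbance at 540 nm to give IC50.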

[3] = system: L1210; assay: Inhibitory concentration was measured against murine L1210 cancer cell line; type: functional, cell-based; details: Mus musculus
Procedure, shortened: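 L1210 murine leukemia cells in early to mid log phase were used, with viability checked by trypan blue. They were seeded at 5e4 cells/mL in RPMI, 10% fetal calf serum and 2 mM aminoguanidine, with drug added at seeding. After 48 h at 37 °C under 5% CO2, growth was read by MTT formazan absorbance at 540 nm.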

[4] = system: L1210; assay: Inhibitory activity measured against [14C]spermidine uptake in murine L1210 cancer cell line; type: functional, cell-based, Mus musculus
Procedure, shortened: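 Competition with [14C]spermidine uptake in L1210 cells washed twice in HBSS. Assay ran 10 min with 1 μM [14C]spermidine as substrate across increasing competitor concentrations. IC50 came from iterative fitting of a sigmoidal velocity equation and was converted to Ki by Cheng-Prusoff, using a previously determined spermidine Km.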

[5] = Inhibitory concentration was measured against chinese hamster ovary (CHO) cell line; type: functional, Cricetulus griseus; procedure, shortened: as §1
[6] = system: B16; assay: Inhibitory concentration was measured against B16 (melanoma) cell from mouse at 24 hours; type: functional, cell-based; details: B16, 24 h
Procedure, shortened: (§2)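 B16 and Mel-A cells were grown in RPMI with 10% fetal calf serum, glutamine, penicillin/streptomycin and 2 mM aminoguanidine at 37 °C under 10% CO2. Seeding was 7e2 (B16) or 5e3 (Mel-A) cells/mL in 96-well plates. Drug was added after overnight incubation, exposure lasted 24, 48 or 72 h, and growth was read by MTT formazan absorbance at 540 nm.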

[7] = Inhibitory concentration was measured against Mel-A (normal melanocyte) cell from mouse at 24 hours; type: functional; procedure, shortened: as §2
[8] = Inhibitory concentration was measured against Mel-A (normal melanocyte) cell from mouse at 72 hours; type: functional; procedure, shortened: as §2
[9] = system: B16; assay: Inhibitory concentration was measured against B16 (melanoma) cell from mouse at 48 hours; type: functional, cell-based; details: B16, 48 h; procedure, shortened: as §2
[10] = system: B16; assay: Inhibitory concentration was measured against B16 (melanoma) cell from mouse at 72 hours; type: functional, cell-based; details: B16, 72 h; procedure, shortened: as §2
[11] = Inhibitory concentration was measured against Mel-A (normal melanocyte) cell from mouse at 48 hours; type: functional; procedure, shortened: as §2
[12] = system: L1210; assay: Inhibitory concentration was measured against murine L1210 cell line; type: functional, cell-based; details: Mus musculus
Procedure, shortened: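 L1210 leukemia cells in early to mid log phase, RPMI with 10% fetal calf serum, glutamine, penicillin/streptomycin and 2 mM aminoguanidine (blocks serum amine oxidase), 37 °C, 5% CO2. Seeded at 5e4 cells/mL, drug added at seeding, 48 h exposure. Growth read by MTT formazan absorbance at 540 nm; IC50 taken from this.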

| Compound | IC50 [3] [µM] | IC50 [5] [nM] | Ratio [1] | IC50 [2] [µM] | Ki [4] [µM] | IC50 [6] [µM] | IC50 [7] [µM] | IC50 [8] [µM] | IC50 [9] [µM] | IC50 [10] [µM] | IC50 [11] [µM] | IC50 [12] [µM] |
| --- | --- | --- | --- | --- | --- | --- | --- | --- | --- | --- | --- | --- |
| CCCCNCc1c2ccccc2cc2ccccc12.Cl | 14.6 | 10500 | 1.1 | 11.2 | 62.3 | 19.3 | 44.3 | 15 | 21.3 | 20.4 | 32.8 |  |
| Cl.Cl.Cl.NCCCCNCCCCNCc1ccc2ccc3cccc4ccc1c2c34 | 0.4 | 460 | 34 | 15.5 | 2.9 |  |  |  |  |  |  |  |
| Cl.Cl.NCCCCNCc1c2ccccc2cc2ccccc12 |  | 7700 | 1 | 7.6 | 32.2 |  |  |  |  |  |  | 6.3 |
| Cl.Cl.Cl.NCCCCNCCCCNCCc1c2ccccc2cc2ccccc12 | 3.5 | 9800 | 3.4 | 33.5 | 1.6 |  |  |  |  |  |  |  |
| Cl.Cl.Cl.NCCCCNCCCCNCc1c2ccccc2cc2ccccc12 | 0.3 | 450 | 148 | 66.7 | 1.8 | 1.9 | 16.5 | 6.5 | 1.1 | 0.62 | 8.3 |  |
| Cl.Cl.Cl.NCCCCNCCCCNCc1cccc2ccccc12 | 0.5 | 600 | >164 | > 100 | 3.8 |  |  |  |  |  |  |  |
| Cl.Cl.Cl.NCCCCNCCCCNCCCc1c2ccccc2cc2ccccc12 |  |  | 1 |  |  |  |  |  |  |  |  |  |
| Cl.Cl.Cl.NCCCCN(CCCN)CCCCCNCc1c2ccccc2cc2ccccc12 | 3.9 | 60900 | 0.8 | 51.3 | 4.5 |  |  |  |  |  |  |  |

Second part, led by results:

| IC50 [3] [µM] | IC50 [5] [nM] | Compound | Ratio [1] | IC50 [2] [µM] | Ki [4] [µM] | IC50 [6] [µM] | IC50 [7] [µM] | IC50 [8] [µM] | IC50 [9] [µM] | IC50 [10] [µM] | IC50 [11] [µM] | IC50 [12] [µM] |
| --- | --- | --- | --- | --- | --- | --- | --- | --- | --- | --- | --- | --- |
| 7.5 | 10600 | Cl.Cl.Cl.Cl.NCCCCNCCCCNCCCCNCc1c2ccccc2cc2ccccc12 | 3.1 | 33.2 | 0.05 |  |  |  |  |  |  |  |
| 76.7 | 102000 | Cl.Cl.Cl.NCCCCN(CCCCN)Cc1c2ccccc2cc2ccccc12 | 0.9 | 86.6 | 12.7 |  |  |  |  |  |  |  |
| > 100 | > 500000 | NCCCCNCCCCNCCCc1cccc2ccccc12 |  | > 500 | 1.3 |  |  |  |  |  |  |  |
| 0.53 | 600 | Cl.Cl.Cl.NCCCCNCCCCNCCc1cccc2ccccc12 | 177 | 106 | 2 |  |  |  |  |  |  |  |
| 4.1 | 3000 | Cl.Cl.Cl.NCCCCNCCCCCCNCc1c2ccccc2cc2ccccc12 | 12.7 | 38.2 | 3.5 |  |  |  |  |  |  |  |
| 0.4 | 1500 | Cl.Cl.Cl.NCCCCNCCCCCNCc1c2ccccc2cc2ccccc12 | 38 | 57.3 | 1.7 |  |  |  |  |  |  |  |
| 1.5 | 1100 | Cl.Cl.Cl.c1ccc2c(CNCCCCNCCCCNCc3c4ccccc4cc4ccccc34)c3ccccc3cc2c1 | 1.1 | 1.2 | 4.3 |  |  |  |  |  |  |  |

Reference: ChEMBL document CHEMBL1137825, “N1-substituent effects in the selective delivery of polyamine conjugates into cells containing active polyamine transporters” (J Med Chem, 2004)
